# From PubChem
# HTR1A agonist = agonists of human 5-HT1a serotonin receptor; 0.56% of 65,000 active; activation, % at 10 µM; P08908; CHO 5-HT1a Ga15 NFAT-bla reporter, FRET ratio; 0% basal, 100% maximal reference agonist;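 active means activation above the screen-wide mean activation plus 3 SD, cut at about 19% in these data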
# Target sequence (P08908 whole entry, looked up): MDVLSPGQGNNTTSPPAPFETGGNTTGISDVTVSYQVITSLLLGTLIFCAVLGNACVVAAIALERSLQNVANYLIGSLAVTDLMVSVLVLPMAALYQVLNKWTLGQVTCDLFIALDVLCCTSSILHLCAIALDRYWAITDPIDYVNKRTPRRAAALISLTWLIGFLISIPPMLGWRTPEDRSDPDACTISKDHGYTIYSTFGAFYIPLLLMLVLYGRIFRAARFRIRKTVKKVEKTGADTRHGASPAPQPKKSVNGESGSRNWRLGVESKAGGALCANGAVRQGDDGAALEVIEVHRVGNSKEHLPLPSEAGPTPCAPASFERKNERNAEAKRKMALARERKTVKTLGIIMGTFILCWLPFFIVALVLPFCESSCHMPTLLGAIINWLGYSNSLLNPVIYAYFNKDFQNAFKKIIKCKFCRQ
# 5-HT1A blocker = 5-HT1a (human) receptor antagonism; 0.68% of 62,000 active; AID 612; inhibition, % at 10 µM; CHO 5-HT1a Ga15 NFAT-bla reporter, antagonist mode;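 active means inhibition above the mean of all tested compounds plus 3 SD, cut at about 43% in these data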;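 further: receptor stimulated by 5-CT agonist at 100 nM near EC80; beta-lactamase reporter measured by ratiometric fluorescence of a cleavable substrate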
# HTR1E antagonist = blocks the human 5-HT1E serotonin receptor; P28566; CHO 5-HT1E Ga15 NFAT-bla reporter, FRET, antagonist; inhibition, % at 6 µM; 0.99% of 65,000 active; AID 571;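 active means inhibition above a set limit, the mean inhibition across every tested compound plus 3 SD, cut at about 29% in these data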;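 further: signal is the 460 over 535 nm emission ratio of beta-lactamase substrate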
# S1P3 ag = activates the human S1P3 receptor; 0.1% of 60,000 active; Q99500; activation, % at 4.5 µM; S1P3 NFAT-BLA reporter cells, agonism, FRET ratio; relative to 1 µM S1P, basal subtracted;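 active means activation above the screen-wide mean plus 3 SD, cut at about 4.5% in these data, passing the limit was not always enough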
#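 Assay system: CHO cells stably expressing human S1P3, Gα16 and NFAT-β-lactamase reporter. Timing: overnight plating, 4 h compound 37 °C, 2 h substrate RT. Signal: β-lactamase FRET emission ratio 460/535 nm. Measure: percent activation versus median 1 µM S1P response, basal-subtracted, per plate. Repeats: primary screen single test, confirmation screen in triplicate.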
# HTR1E agonist = activates the human 5-HT1E serotonin receptor | 0.69% of 65,000 active | P28566 | CHO 5-HT1E Ga15 NFAT-bla reporter, FRET; 0% DMSO wells, 100% control agonist wells | activation, % at 6 µM | AID 574;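 active means activation above a set limit, the screen-wide mean activation plus 3 SD, cut at about 8.5% in these data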
# S1P1 ag-PAM = S1P1 (human) agonism or agonism potentiation; S1P1 CRE-bla cells, forskolin, beta-lactamase FRET, potentiator mode; S1P1 agonist co-added at EC20, 2 nM; 100% = saturating reference agonist, 0% = basal; 0.57% of 56,000 active; AID 449; P21453; activation, % at 9.5 µM;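 active means activation above a cutoff set at the mean activation of all tested compounds plus 3 SD, cut at about 54% in these data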;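 further: forskolin at 4 µM as EC80 and the EC20 agonist is SEW2871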
# Numbers stand for hits; - = inactive; . = no result given. Compounds with a hit are over-represented: about 2.9% of the library has one in this group of screens.
SMILES,HTR1A agonist,5-HT1A blocker,HTR1E antagonist,S1P3 ag,HTR1E agonist,S1P1 ag-PAM
O=C(c1ccco1)N1CCN(S(=O)(=O)c2cccc(C(F)(F)F)c2)CC1,-,-,-,-,-,.
CCCCn1nnnc1SCC(=O)c1ccc(C)c(C)c1,-,-,-,-,-,84
COc1cccc(-c2nnc3sc(C4CCCCC4)nn23)c1,-,.,-,-,-,80
COc1cc2c(cc1OC)-c1cc(NC3CCCCCC3)nc(=O)n1CC2,-,-,49,-,-,-
CC1CCN(C(=O)Cn2cc3c(n2)CCCC3)CC1,-,-,-,-,-,-
Cc1cccn2c(=O)c3cc(C#N)c(=NC(=O)c4ccncc4)n(Cc4ccco4)c3nc12,-,-,-,-,-,-
CCc1ccccc1-n1c(SCC(=O)NC)nnc1-c1cccnc1,-,-,-,-,-,-
O=C(NCCCN1CCCC1=O)c1cccc(N2CCCC2=O)c1,-,-,-,-,-,-
CCOc1ccccc1-n1c(SCC(N)=O)nnc1-c1ccccc1,-,-,-,-,-,-
CCOC(=O)N1CCN(C(=O)CSc2nnc(Cc3ccccc3)o2)CC1,-,-,-,-,-,-
CCCCOc1ccc(Cl)cc1CSc1nnc(C)n1N,-,-,-,-,-,-
Cc1cc(-c2nnc3sc(C4CCCCC4)nn23)n[nH]1,-,-,-,-,-,-
Cc1onc(-c2ccccc2Cl)c1C(=O)N1CCN(c2cccc(Cl)c2)CC1,-,-,29,-,-,-
CCn1c2ccccc2c2nc3ccccc3nc21,-,-,32,-,-,-
Cn1c(=O)c2c(-c3ccccc3)n(-c3ccccc3O)cc2n(C)c1=O,-,-,-,-,-,-
CCc1ccc(Nc2oc(C)cc(=O)c2C(C)=O)cc1,-,-,-,-,-,-
COc1ccc(CC(=O)Nc2cccc(-c3nnc(-c4ccc(C)cc4)o3)c2)cc1OC,-,-,34,-,-,-
COc1cc2c(cc1OC)-c1cc(OCc3cccnc3)nc(=O)n1CC2,-,-,-,-,-,-
CC(=O)OC(C(=O)NC1CCCCC1)c1ccc(C#N)cc1 (stereo unspecified),-,-,-,-,-,-
Cc1c(-c2ccc(F)cc2)nc(N)c(C#N)c1-c1ccco1,-,-,29,-,-,-
O=C(COc1ccc(-n2cnnn2)cc1)NCCc1ccc(F)cc1,-,-,-,-,-,-
CNC(=O)N(C1=NCC(C)(C)S1)c1ccc(F)c(Cl)c1,-,-,31.1,-,-,-
CC1=C/C(=C/N(C)c2ccccc2)C(=O)S1,-,44,-,-,-,-
COc1ccc(OC)c(NS(=O)(=O)c2ccc(SC)cc2)c1,-,-,-,-,-,-
O=c1c2ccccc2nnn1CSc1nnc(C2COc3ccccc3O2)n1-c1ccccc1 (stereo unspecified),-,-,-,9.0,-,-
SMILES,HTR1A agonist,5-HT1A blocker,HTR1E antagonist,S1P3 ag,HTR1E agonist,S1P1 ag-PAM
COc1ccc(C(c2c(O)ccc3ccccc23)N2CCOCC2)c(OC)c1 (stereo unspecified),-,107,-,-,-,110
COc1ccccc1NC(=O)C1CC(=O)N(c2ccc(F)cc2)C1 (stereo unspecified),-,-,-,-,-,-
CCOc1ccc(S(=O)(=O)Nc2cc(OC)ccc2OC)cc1,-,52,65,-,-,-
CCCC(=O)Nc1ccc2oc(-c3ccncc3)nc2c1,-,-,-,-,-,-
CCCCN(CC)CCCNC(=O)c1cc2c(=O)n(C)c3ccccc3c2n1C,-,-,-,-,17.2,-
CCOC(=O)c1c(C#N)c(SCC(=O)Nc2ccc(OC)cc2)nc2c1CN(CC)CC2,-,-,-,-,-,.
O=C(c1ccccc1)C(CCC(CN1CCOCC1)C(=O)c1ccccc1)CN1CCOCC1 (stereo unspecified),-,.,-,-,-,93
CCOC(=O)c1cnc(-n2nc(C)cc2C)nc1NC1CCCCC1,-,48,-,-,-,110
CN(C)CC(C)(C)NS(=O)(=O)c1ccc(Cl)cc1,-,-,-,-,-,-
COc1ccc2c(CC(=O)NCc3ccc4c(c3)OCO4)coc2c1,-,-,-,-,-,-
CO[C@@]1(NC(=O)CSCC#N)C(=O)N2C(C(=O)O)=C(CSc3nnnn3C)CS[C@@H]21,-,.,-,-,-,-
COc1cccc(C(=O)Cn2c(=N)n(C)c3ccccc32)c1,-,47,-,-,-,-
CCN(CC)c1ccc(NC(=O)C2CCCN(S(=O)(=O)c3cccnc3)C2)c(C)c1 (stereo unspecified),-,-,32,-,-,-
O=C(CSc1nnc(-c2cccs2)o1)c1cccs1,-,-,-,-,-,-
Cc1cc(=O)oc(C)c1C(=O)NCCNC(=O)c1c(C)cc(=O)oc1C,-,.,-,-,39.0,-
Fc1cc(Br)ccc1Nc1nc2ccccc2n2nnnc12,-,-,-,-,15,-
O=C(NCCCN1CCN(c2cccc(Cl)c2)CC1)c1cccc(N2CCCC2=O)c1,-,89,-,.,-,.
CC(C)N(O)C(=O)NC(C)(C)C,-,-,-,-,-,-
CCCC(=O)Nc1ccc(-c2nc3cc(C)c(C)cc3o2)cc1,-,-,-,-,-,82
Cc1ccc(-c2cc(C(F)(F)F)c(C#N)c(SCCC#N)n2)o1,34,-,-,-,-,.
CCCCN1CCc2c([nH]c3c(C)cccc23)C1=O,-,-,-,-,-,-
CC1CCc2c(C(=O)N3CCN(S(=O)(=O)c4cccs4)CC3)csc2C1 (stereo unspecified),-,-,-,-,-,-
CCCC(=O)N1CCN(c2ccc(NC(=O)c3cc4ccccc4o3)cc2Cl)CC1,-,-,44,-,-,66
Cn1c(=O)c2c(-c3ccccc3)n(C3CCCCC3)cc2n(C)c1=O,-,-,-,13,-,-
O=C(CCNS(=O)(=O)c1cccc2nsnc12)N1CC(=O)N(CCc2ccccc2)C(=O)C1,-,-,-,-,-,-
CC(C)n1c(=NC(=O)c2ccco2)c(C#N)cc2c(=O)n3ccccc3cc21,29,-,-,-,9.2,-
C=CCn1c(COc2cccc3ccc(C)nc23)nnc1SCC(N)=O,-,-,-,-,-,-
CCC(C)NC(=O)Cn1cnc2sc(C)cc2c1=O (stereo unspecified),-,-,-,-,-,-
Cc1ccccc1CS(=O)(=O)CCC(=O)NCCCN1CCN(c2ccccc2F)CC1,-,-,-,-,-,-
CCn1c(=N)n(CC(=O)C23CC4CC(CC(C4)C2)C3)c2ccccc21,-,-,-,-,-,-
